Key:
[1] = substrate: N[C@@H](CCC(=O)O)C(=O)O; test: (§1) Binding affinity to human EAAT3 expressed in HEK293 cells in FMP (FLPR) assay; assay type: functional, cell-based
How it was run: (§2)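 HEK293 cells stably expressing the human transporter, seeded on poly-D-lysine plates in DMEM with 10% dialyzed FBS and G-418 for 16–24 h. Cells washed in Krebs buffer (pH 7.4), then loaded with FMP dye for 30 min at 37 °C. Read at room temperature, excitation 530 nm and emission 560 nm, for up to 1 min after substrate addition. Non-substrate inhibitors were preincubated and tested against 30 μM Glu. Seven-concentration curves from maximal responses, duplicate, at least three times.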

[2] = substrate: N[C@@H](C[C@H](O)C(=O)O)C(=O)O; test: as §1; assay type: functional, cell-based; how it was run: as §2
[3] = molecular target: Excitatory amino acid transporter 3 (Homo sapiens) (UniProt P43005); test: Binding affinity to human EAAT3 expressed in HEK293 cells in FMP (FLPR) assay
[4] = substrate: C[C@H](C[C@H](N)C(=O)O)C(=O)O; test: (§3) Binding affinity to human EAAT1 expressed in HEK293 cells in FMP (FLPR) assay; assay type: functional, cell-based; how it was run: as §2
[5] = substrate: N[C@@H](CCC(=O)O)C(=O)O; test: as §3; assay type: functional, cell-based; how it was run: as §2
[6] = substrate: N[C@@H](C[C@@H](O)C(=O)O)C(=O)O; test: as §3; assay type: functional, cell-based; how it was run: as §2
[7] = substrate: N[C@@H](C[C@H](O)C(=O)O)C(=O)O; test: as §3; assay type: functional, cell-based; how it was run: as §2

B1: Excitatory amino acid transporter 3 (Homo sapiens), P43005 (protein)
chain: MGKPARKGCEWKRFLKNNWVLLSTVAAVVLGITTGVLVREHSNLSTLEKFYFAFPGEILMRMLKLIILPLIISSMITGVAALDSNVSGKIGLRAVVYYFCTTLIAVILGIVLVVSIKPGVTQKVGEIARTGSTPEVSTVDAMLDLIRNMFPENLVQACFQQYKTKREEVKPPSDPEMNMTEESFTAVMTTAISKNKTKEYKIVGMYSDGINVLGLIVFCLVFGLVIGKMGEKGQILVDFFNALSDATMKIVQIIMCYMPLGILFLIAGKIIEVEDWEIFRKLGLYMATVLTGLAIHSIVILPLIYFIVVRKNPFRFAMGMAQALLTALMISSSSATLPVTFRCAEENNQVDKRITRFVLPVGATINMDGTALYEAVAAVFIAQLNDLDLGIGQIITISITATSASIGAAGVPQAGLVTMVIVLSAVGLPAEDVTLIIAVDWLLDRFRTMVNVLGDAFGTGIVEKLSKKELEQMDVSSEVNIVNPFALESTILDNEDSDTKKSYVNGGFAVDKSDTISFTQTSQF
B1 was tested, and the Km [1] was 25 µM, the Km [2] was 81 µM and the Km [3] was 1000 µM.

B2: Excitatory amino acid transporter 1 (Homo sapiens), P43003 (protein)
chain: MTKSNGEEPKMGGRMERFQQGVRKRTLLAKKKVQNITKEDVKSYLFRNAFVLLTVTAVIVGTILGFTLRPYRMSYREVKYFSFPGELLMRMLQMLVLPLIISSLVTGMAALDSKASGKMGMRAVVYYMTTTIIAVVIGIIIVIIIHPGKGTKENMHREGKIVRVTAADAFLDLIRNMFPPNLVEACFKQFKTNYEKRSFKVPIQANETLVGAVINNVSEAMETLTRITEELVPVPGSVNGVNALGLVVFSMCFGFVIGNMKEQGQALREFFDSLNEAIMRLVAVIMWYAPVGILFLIAGKIVEMEDMGVIGGQLAMYTVTVIVGLLIHAVIVLPLLYFLVTRKNPWVFIGGLLQALITALGTSSSSATLPITFKCLEENNGVDKRVTRFVLPVGATINMDGTALYEALAAIFIAQVNNFELNFGQIITISITATAASIGAAGIPQAGLVTMVIVLTSVGLPTDDITLIIAVDWFLDRLRTTTNVLGDSLGAGIVEHLSRHELKNRDVEMGNSVIEENEMKKPYQLIAQDNETEKPIDSETKM
B2 gave a Km [4] of 13 µM, a Km [5] of 9.2 µM and a Km [6] of 1000 µM. For the same protein, the Km [7] was 140 µM.
